Reference: paper PMC7906539 (Medicinal chemistry research : an international journal for …, 2020)

Assays:
[1] = target: His-mHtt and GST-CaM (CaM–mHtt interaction) (Homo sapiens, UniProt P0DP23+P42858); assay: CaM/mHtt AlphaScreen binding assay; conditions: for IC50: read-out: AlphaScreen CaM–mHtt, IC50, triplicate
Outline: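 His-mHtt (10 nM) preincubated 30 min with test compound, then GST-CaM (10 nM) added for 60 min at room temperature. Ni-chelate acceptor (10 μg/mL) and glutathione donor beads (15 μg/mL) are added for 2 h, then Alpha counts are read. Final 300–0.002 μM, triplicate; % inhibition normalized to DMSO controls.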

SH-SY5Y cells = assay: Cytotoxicity assay; type: cell-based; conditions: for Cytotoxicity (SH-SY5Y cells, 24 h): 24 h incubation, CellTiter-Glo
Outline: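 SH-SY5Y cells seeded at 6000/well in 1:1 EMEM/F12 with 10% FBS. Exposure 24 h at 37 °C, then CellTiter-Glo luminescence read. Percent cytotoxicity normalized to DMSO controls.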

Chain of His-mHtt and GST-CaM (CaM–mHtt interaction) (P42858 whole entry, one chain of several): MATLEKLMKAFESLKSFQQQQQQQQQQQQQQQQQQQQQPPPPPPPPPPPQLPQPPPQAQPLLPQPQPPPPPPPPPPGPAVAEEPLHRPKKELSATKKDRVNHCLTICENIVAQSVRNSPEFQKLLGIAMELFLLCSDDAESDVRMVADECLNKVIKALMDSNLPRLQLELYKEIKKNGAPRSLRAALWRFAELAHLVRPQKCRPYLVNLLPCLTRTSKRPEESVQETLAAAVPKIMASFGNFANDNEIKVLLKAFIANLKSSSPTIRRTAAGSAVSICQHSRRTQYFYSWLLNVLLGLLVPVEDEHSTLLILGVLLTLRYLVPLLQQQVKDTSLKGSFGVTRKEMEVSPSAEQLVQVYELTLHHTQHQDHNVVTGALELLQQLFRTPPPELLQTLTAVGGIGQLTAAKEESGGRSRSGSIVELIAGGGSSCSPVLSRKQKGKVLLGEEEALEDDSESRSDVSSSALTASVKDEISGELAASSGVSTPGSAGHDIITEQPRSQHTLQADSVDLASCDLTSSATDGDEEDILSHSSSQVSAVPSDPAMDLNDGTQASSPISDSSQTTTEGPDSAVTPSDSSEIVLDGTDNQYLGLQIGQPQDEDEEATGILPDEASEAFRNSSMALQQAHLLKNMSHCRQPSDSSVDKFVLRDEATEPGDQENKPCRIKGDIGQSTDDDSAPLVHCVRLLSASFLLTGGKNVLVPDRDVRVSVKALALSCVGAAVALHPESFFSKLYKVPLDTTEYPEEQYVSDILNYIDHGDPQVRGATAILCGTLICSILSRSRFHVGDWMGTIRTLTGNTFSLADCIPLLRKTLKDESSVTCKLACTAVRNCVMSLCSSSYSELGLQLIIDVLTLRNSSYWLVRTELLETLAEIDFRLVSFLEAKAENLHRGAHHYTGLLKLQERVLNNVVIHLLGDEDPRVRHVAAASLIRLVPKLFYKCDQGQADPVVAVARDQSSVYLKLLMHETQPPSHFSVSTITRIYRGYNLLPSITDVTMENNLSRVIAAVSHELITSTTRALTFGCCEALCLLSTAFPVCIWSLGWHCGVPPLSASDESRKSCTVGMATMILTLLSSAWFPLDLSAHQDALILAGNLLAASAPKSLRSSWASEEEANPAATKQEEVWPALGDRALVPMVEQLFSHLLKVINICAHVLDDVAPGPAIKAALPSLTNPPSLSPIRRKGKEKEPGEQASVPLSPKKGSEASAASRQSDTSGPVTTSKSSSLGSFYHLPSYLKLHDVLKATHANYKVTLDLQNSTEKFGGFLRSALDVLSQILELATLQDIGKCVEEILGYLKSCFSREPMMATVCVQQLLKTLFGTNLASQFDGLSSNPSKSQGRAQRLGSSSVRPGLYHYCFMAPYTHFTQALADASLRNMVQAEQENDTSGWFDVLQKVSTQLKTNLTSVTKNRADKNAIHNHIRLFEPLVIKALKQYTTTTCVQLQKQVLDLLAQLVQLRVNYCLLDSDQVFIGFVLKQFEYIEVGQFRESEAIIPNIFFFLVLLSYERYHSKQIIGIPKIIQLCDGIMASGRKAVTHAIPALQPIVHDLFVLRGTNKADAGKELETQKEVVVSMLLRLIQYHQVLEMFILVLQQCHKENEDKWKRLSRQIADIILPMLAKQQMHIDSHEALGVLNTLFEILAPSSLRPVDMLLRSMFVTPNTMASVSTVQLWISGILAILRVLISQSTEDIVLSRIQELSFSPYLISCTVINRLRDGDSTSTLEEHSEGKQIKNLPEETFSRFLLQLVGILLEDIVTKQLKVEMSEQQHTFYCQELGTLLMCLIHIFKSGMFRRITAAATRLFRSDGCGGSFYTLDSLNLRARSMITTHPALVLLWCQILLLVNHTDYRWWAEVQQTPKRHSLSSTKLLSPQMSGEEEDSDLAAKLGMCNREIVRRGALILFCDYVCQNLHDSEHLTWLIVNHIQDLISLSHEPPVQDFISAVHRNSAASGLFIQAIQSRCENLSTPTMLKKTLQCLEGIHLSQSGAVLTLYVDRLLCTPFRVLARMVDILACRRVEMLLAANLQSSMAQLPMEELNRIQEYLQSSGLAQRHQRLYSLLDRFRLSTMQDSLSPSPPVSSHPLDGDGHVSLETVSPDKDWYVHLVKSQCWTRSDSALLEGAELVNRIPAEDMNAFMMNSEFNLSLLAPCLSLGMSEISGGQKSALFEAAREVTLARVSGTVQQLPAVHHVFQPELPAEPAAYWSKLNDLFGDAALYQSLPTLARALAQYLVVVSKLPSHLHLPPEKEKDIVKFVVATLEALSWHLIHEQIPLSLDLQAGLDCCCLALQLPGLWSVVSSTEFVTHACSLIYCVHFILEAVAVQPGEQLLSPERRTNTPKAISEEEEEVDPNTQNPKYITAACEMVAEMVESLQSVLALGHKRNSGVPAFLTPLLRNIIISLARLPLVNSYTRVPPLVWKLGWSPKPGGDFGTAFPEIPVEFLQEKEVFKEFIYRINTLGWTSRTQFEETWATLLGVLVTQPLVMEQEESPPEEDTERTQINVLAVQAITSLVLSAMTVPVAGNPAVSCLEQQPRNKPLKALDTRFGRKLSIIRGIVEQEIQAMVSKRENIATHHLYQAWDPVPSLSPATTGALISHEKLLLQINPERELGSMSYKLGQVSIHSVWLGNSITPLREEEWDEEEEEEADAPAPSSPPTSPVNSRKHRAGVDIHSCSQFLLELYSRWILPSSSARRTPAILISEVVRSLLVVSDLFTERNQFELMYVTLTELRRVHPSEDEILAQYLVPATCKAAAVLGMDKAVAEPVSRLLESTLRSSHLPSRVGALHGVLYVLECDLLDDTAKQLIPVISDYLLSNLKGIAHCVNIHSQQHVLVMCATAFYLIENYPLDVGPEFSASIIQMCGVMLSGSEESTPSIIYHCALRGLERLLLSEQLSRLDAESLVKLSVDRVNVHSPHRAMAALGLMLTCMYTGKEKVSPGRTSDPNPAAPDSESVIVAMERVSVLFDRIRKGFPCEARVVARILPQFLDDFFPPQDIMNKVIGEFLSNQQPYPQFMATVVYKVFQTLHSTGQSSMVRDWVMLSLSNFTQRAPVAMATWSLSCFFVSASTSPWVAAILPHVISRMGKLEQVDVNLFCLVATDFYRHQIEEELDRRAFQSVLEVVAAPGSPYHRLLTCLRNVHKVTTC

Disruption of mHtt-CaM PPI (in words) [1]	IC50 [1]	Structure (SMILES)	Toxicity to SH-SY5Y cells (in words) (SH-SY5Y cells)	Cytotoxicity (SH-SY5Y cells, 24 h) (SH-SY5Y cells)
retained activity	1.03 µM	C=C1CCN([C@@H](CC(C)C)C(=O)NCc2ccc(Cl)c(Cl)c2)S(=O)(=O)c2ccccc21 [Compound 9a]	no measurable toxicity	>300 µM
	12.4 µM	C=C1CCN([C@@H](CC(C)C)C(=O)NCc2ccccc2)S(=O)(=O)c2ccccc21 [Compound 9b]		>300 µM
	15 µM	C=C1CCN([C@@H](CC(C)C)C(=O)NCc2ccc(C)cc2)S(=O)(=O)c2ccccc21 [Compound 9e, (S)-4-Methyl-N-(4-methylbenzyl)-2-(5-methylene-1,1-dioxido-4,5-dihydrobenzo[f][1,2]thiazepin-2(3H)-yl) pentanamide]		102 ± 7 µM
lost all mHtt-CaM disruption activity	> 300 µM	C=C1CCN([C@@H](CC(C)C)C(=O)NCc2ccc(OC)cc2)S(=O)(=O)c2ccccc21 [Compound 9f, (S)-N-(4-Methoxybenzyl)-4-methyl-2-(5-methylene-1,1-dioxido-4,5-dihydrobenzo[f][1,2]thiazepin-2(3H)-yl) pentanamide]		>300 µM
	16.6 µM	C=C1CCN([C@@H](CC(C)C)C(=O)NCC2CCCCC2)S(=O)(=O)c2ccccc21 [Compound 9g, (S)-N-(Cyclohexylmethyl)-4-methyl-2-(5-methylene-1,1-dioxido-4,5-dihydrobenzo[f][1,2]thiazepin-2(3H)-yl) pentanamide]		101 ± 5 µM
	0.98 µM	C=C1CCN([C@H](CC(C)C)C(=O)NCc2ccc(Cl)c(Cl)c2)S(=O)(=O)c2ccccc21 [Compound 10a, (R)-N-(3,4-Dichlorobenzyl)-4-methyl-2-(5-methylene-1,1-dioxido-4,5-dihydrobenzo[f][1,2]thiazepin-2(3H)-yl) pentanamide]		>300 µM
	12.7 µM	C=C1CCN([C@H](CC(C)C)C(=O)NCc2ccccc2)S(=O)(=O)c2ccccc21 [Compound 10b, (R)-N-Benzyl-4-methyl-2-(5-methylene-1,1-dioxido-4,5-dihydrobenzo[f][1,2]thiazepin-2(3H)-yl)pentanamide]		87 ± 2 µM
	1.8 µM	C=C1CCN([C@H](CC(C)C)C(=O)NCc2ccc(Cl)c(C(F)(F)F)c2)S(=O)(=O)c2ccccc21 [Compound 10d, (R)-N-(4-Chloro-3-(trifluoromethyl)benzyl)-4-methyl-2-(5-methylene-1,1-dioxido-4,5-dihydrobenzo[f][1,2]thiazepin-2 (3H)-yl)pentanamide]		>300 µM
	15.1 µM	C=C1CCN([C@H](CC(C)C)C(=O)NCc2ccc(C)cc2)S(=O)(=O)c2ccccc21 [Compound 10e, (R)-4-Methyl-N-(4-methylbenzyl)-2-(5-methylene-1,1-dioxido-4,5-dihydrobenzo[f][1,2]thiazepin-2(3H)-yl) pentanamide]		64 ± 2.5 µM
lost all mHtt-CaM disruption activity	> 300 µM	C=C1CCN([C@H](CC(C)C)C(=O)NCc2ccc(OC)cc2)S(=O)(=O)c2ccccc21 [Compound 10f, (R)-N-(4-Methoxybenzyl)-4-methyl-2-(5-methylene-1,1-dioxido-4,5-dihydrobenzo[f][1,2]thiazepin-2(3H)-yl) pentanamide]		>300 µM
	12.2 µM	C=C1CCN([C@H](CC(C)C)C(=O)NCC2CCCCC2)S(=O)(=O)c2ccccc21 [Compound 10g, (R)-N-(Cyclohexylmethyl)-4-methyl-2-(5-methylene-1,1-dioxido-4,5-dihydrobenzo[f][1,2]thiazepin-2(3H)-yl) pentanamide]		99 ± 4 µM
	2.14 µM	CC(C)C[C@@H](C(=O)NCc1ccc(Cl)c(Cl)c1)N1CCC(=O)c2ccccc2S1(=O)=O [Compound 11a, (S) -N-(3,4-Dichlorobenzyl)-2-(1,1-dioxido-5-oxo-4,5-dihydrobenzo[f][1,2]thiazepin-2(3H)-yl)-4-methylpentanamide]		39.8 µM
	14.6 µM	CC(C)C[C@@H](C(=O)NCc1ccccc1)N1CCC(=O)c2ccccc2S1(=O)=O [Compound 11b, (S)-N-Benzyl-2-(1,1-dioxido-5-oxo-4,5-dihydrobenzo[f][1,2]thiazepin-2(3H)-yl)-4-methylpentanamide]		43.8 µM
	11.2 µM	CC(C)C[C@@H](C(=O)NCc1ccc(Cl)cc1)N1CCC(=O)c2ccccc2S1(=O)=O [Compound 11c, (S)-N-(4-Chlorobenzyl)-2-(1,1-dioxido-5-oxo-4,5-dihydrobenzo[f][1,2]thiazepin-2(3H)-yl)-4-methylpentanamide]		41.4 µM
	2.03 µM	CC(C)C[C@@H](C(=O)NCc1ccc(Cl)c(C(F)(F)F)c1)N1CCC(=O)c2ccccc2S1(=O)=O [Compound 11d, (S)-N-(4-Chloro-3-(trifluoromethyl)benzyl)-2-(1,1-dioxido-5-oxo-4,5-dihydrobenzo[f][1,2]thiazepin-2(3H)-yl)-4-methylpentanamide]		44.2 µM
	24.5 µM	Cc1ccc(CNC(=O)[C@H](CC(C)C)N2CCC(=O)c3ccccc3S2(=O)=O)cc1 [Compound 11e, (S)-2-(1,1-Dioxido-5-oxo-4,5-dihydrobenzo[f][1,2]thiazepin-2(3H)-yl)-4-methyl-N-(4-methylbenzyl)pentanamide]		43.4 µM
retained marginal activity	52.6 µM	COc1ccc(CNC(=O)[C@H](CC(C)C)N2CCC(=O)c3ccccc3S2(=O)=O)cc1 [Compound 11f, (S)-2-(1,1-Dioxido-5-oxo-4,5-dihydrobenzo[f][1,2]thiazepin-2(3H)-yl)-N-(4-methoxybenzyl)-4-methylpentanamide]		44.6 µM
	31 µM	CC(C)C[C@@H](C(=O)NCC1CCCCC1)N1CCC(=O)c2ccccc2S1(=O)=O [Compound 11g, (S)-W-(Cyclohexylmethyl)-2-(1,1-dioxido-5-oxo-4,5-dihydrobenzo[f][1,2]thiazepin-2(3H)-yl)-4-methylpentanamide]		40.1 µM
	0.97 µM	CC(C)C[C@@H](C(=O)NCCc1ccc(Cl)c(Cl)c1)N1CCC(=O)c2ccccc2S1(=O)=O [Compound 11h, (S)-N-(3,4-Dichlorophenethyl)-2-(1,1-dioxido-5-oxo-4,5-dihydrobenzo[f][1,2]thiazepin-2(3H)-yl)-4-methylpentanamide]		32.3 µM
